The text below walks through data of ChEMBL document CHEMBL1157732, “Piperazinyl pyrimidine derivatives as potent gamma-secretase modulators” (Bioorg Med Chem Lett, 2010).

Test [1] in a line: Activity at gamma-secretase expressed in human SH-SY5Y cells assessed as inhibition of amyloid beta 40 production by electrochemiluminescence assay. Type of test: cell-based. The method, boiled down:
(§1)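 SH-SY5Y cells stably overexpressing the β-APP C-terminal fragment SPA4CT; Aβ40 and Aβ42 peptides secreted into the medium quantified by electrochemiluminescent detection; IC50 values derived from these measurements.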

A short description of test [2]: Activity at gamma-secretase expressed in human SH-SY5Y cells assessed as inhibition of amyloid beta 42 production by electrochemiluminescence assay. Type of test: cell-based. The method in brief:
as §1

Test [3] addresses Gamma-secretase. Description: Inhibition of gamma-secretase-mediated NotchdeltaE cleavage in human HeLa cells by luciferase assay. The class given is cell-based.
Test [4] deals with Gamma-secretase (Homo sapiens) (UniProt Q96BI3+Q9NZ42+Q8WW43+P49768+Q92542+P49810). Description: Selectivity ratio, IC50 for human gamma-secretase-mediated NotchdeltaE cleavage to IC50 for gamma-secretase-mediated amyloid beta 42 production. Type of test: protein-complex assay.

Consider `COc1ccc(N2CCN(c3nc(Nc4cc(C(C)(C)C)ccc4C)cc(S(C)(=O)=O)n3)CC2(C)C)cc1`, for which the IC50 (as a rule, the concentration needed to halve the response being measured) was found to be 5780 nM in test [1] and 400 nM in test [2].

For the compound `CCN(CC)c1cc(C)c(Nc2ccnc(N3CCN(c4ccc(OC)cc4)CC3)n2)cc1C`, the IC50 is 3740 nM in test [1] and 1910 nM in test [2].

In the case of `COc1ccc(N2CCN(c3nccc(Nc4cc(C(C)(C)C)ccc4C)n3)CC2(C)C)cc1`, the results for the IC50 in test [1] and in test [2] were 5560 nM and 255 nM, respectively.

Consider `COc1ccc(N2CCN(c3nccc(Nc4cc(C)ccc4C)n3)CC2(C)C)cc1`, for which the IC50 in test [1] is 4580 nM; in test [2] it was 1000 nM.

As for `COc1ccc(N2CCN(c3nc(Nc4cc(C(C)(C)C)ccc4C)cc(C(=O)O)n3)CC2(C)C)cc1`, the concentration for half-maximal inhibition (IC50) in test [1] was found to be 1930 nM; in test [2] it was 234 nM.

Turning to `COc1ccc(N2CCN(c3nc(Nc4cc(C(C)(C)C)ccc4C)cc(C(=O)NCCN(C)C)n3)CC2(C)C)cc1`, the values for the IC50 in test [1] and in test [2] were 1710 nM and 112 nM, respectively.

For the compound `COc1ccc(N2CCN(c3nccc(Nc4cc(-c5ccccc5)ccc4C)n3)CC2(C)C)cc1`, the values for the IC50 in test [1] and in test [2] were 2280 nM and 410 nM, respectively.

With `COc1ccc(N2CCN(c3nc(N)cc(Nc4cc(C(C)(C)C)ccc4C)n3)CC2(C)C)cc1`, the values for the IC50 in test [1], in test [3] and in test [2] were 830 nM, 34400 nM and 88 nM, respectively. Also, in test [4], the Ratio IC50 turned out to be 390.

Consider `CCOc1cc(C)c(Nc2ccnc(N3CCN(c4ccc(OC)cc4)C(C)(C)C3)n2)cc1C`, for which the figures for the IC50 in test [1] and in test [2] were 6300 nM and 534 nM, respectively.

For `CCOc1ccc(Nc2ccnc(N3CCN(c4ccc(OC)cc4)C(C)(C)C3)n2)c(C)c1`, the IC50 in test [1] stood at 10000 nM; in test [2], 3440 nM.

For `COc1ccc(N2CCN(c3nc(Nc4cc(C(C)(C)C)ccc4C)cc(OCCN4CCOCC4)n3)CC2(C)C)cc1`, the figures for the IC50 in test [1], in test [3] and in test [2] were 6150 nM, over 50000 nM and 263 nM, respectively. The Ratio IC50 in test [4] is over 190.

With `COc1ccc(N2CCN(c3nccc(Nc4cc(C(C)(C)C)nn4CC(F)(F)F)n3)CC2(C)C)cc1`, the IC50 stood at 5090 nM in test [1] and 272 nM in test [2].

With `COc1ccc(N2CCN(c3nc(CC(=O)O)cc(Nc4cc(C(C)(C)C)ccc4C)n3)CC2(C)C)cc1`, the 50% inhibitory concentration (IC50) in test [1] amounted to 6410 nM; in test [2], 572 nM.

As for `COc1ccc(N2CCN(c3nc(Nc4cc(C(C)(C)C)ccc4C)cc(N(C)CCN(C)C)n3)CC2(C)C)cc1`, the results for the IC50 in test [1] and in test [2] were 1970 nM and 213 nM, respectively.

With `COc1ccc(N2CCN(c3nc(Nc4cc(C(C)(C)C)ccc4C)cc(C(=O)NCC4CCCO4)n3)CC2(C)C)cc1` (stereo not given), the IC50 in test [1] is 8120 nM; in test [3], over 50000 nM; in test [2], 194 nM. Further, the Ratio IC50 in test [4] is over 250.

For the compound `COc1ccc(N2CCN(c3nc(Nc4cc(C(C)(C)C)ccc4C)cc(OCCC(C)(C)O)n3)CC2(C)C)cc1`, the IC50 in test [1] is 5450 nM; in test [3] it was over 50000 nM; in test [2] it was 216 nM. Moreover, the Ratio IC50 in test [4] is over 230.

For `COC(=O)c1cc(Nc2cc(C(C)(C)C)ccc2C)nc(N2CCN(c3ccc(OC)cc3)C(C)(C)C2)n1`, the figures for the IC50 in test [1] and in test [2] were 2290 nM and 85 nM, respectively.

`COc1ccc(N2CCN(c3nc(CO)cc(Nc4cc(C(C)(C)C)ccc4C)n3)CC2(C)C)cc1`: the IC50 turned out to be 823 nM in test [1], 6140 nM in test [3] and 34 nM in test [2]. In test [4], the Ratio IC50 stood at 180.

Turning to `COc1ccc(N2CCN(c3nc(CS(C)(=O)=O)cc(Nc4cc(C(C)(C)C)ccc4C)n3)CC2(C)C)cc1`, the IC50 in test [1] was determined as 6460 nM; in test [2], 348 nM.

On to `COc1ccc(N2CCN(c3nc(Nc4cc(C(C)(C)C)ccc4C)cc(OCCN(C)C)n3)CC2(C)C)cc1`, for which the IC50 is 1590 nM in test [1], 28800 nM in test [3] and 108 nM in test [2]. Besides, the Ratio IC50 in test [4] was 270.

As to `COc1ccc(N2CCN(c3nccc(Nc4cc(C(C)(C)C)nn4C)n3)CC2(C)C)cc1`, the IC50 in test [1] amounted to 1940 nM; in test [2] it was 150 nM.

In the case of `CCN(CC)c1cc(C)c(Nc2ccnc(N3CCN(c4ccc(OC)cc4)C(C)(C)C3)n2)cc1C`, the IC50 in test [1] is 2950 nM; in test [2] it was 169 nM.

As to `CCOc1cc(C)c(Nc2ccnc(N3CCN(c4ccc(OC)cc4)C(C)(C)C3)n2)cc1C(C)C`, the IC50 in test [1] was determined as 737 nM; in test [2], 35.6 nM.

Turning to `COc1ccc(N2CCN(c3nc(Nc4cc(C(C)(C)C)ccc4C)cc(OCCC4CCCN4C)n3)CC2(C)C)cc1` (stereo not given), the IC50 in test [1] is 5600 nM; in test [3], over 50000 nM; in test [2], 235 nM. For the same compound, in test [4], the Ratio IC50 is over 210.

As to `COc1ccc(N2CCN(c3nc(Nc4cc(C(C)(C)C)ccc4C)cc(OC)n3)CC2(C)C)cc1`, the IC50 is 5680 nM in test [1], over 50000 nM in test [3] and 262 nM in test [2]. In addition, the Ratio IC50 in test [4] was over 190.

For the compound `COc1ccc(N2CCN(c3nccc(Nc4cc(C(C)(C)C)ccc4Cl)n3)CC2(C)C)cc1`, the results for the IC50 in test [1] and in test [2] were 1000 nM and 695 nM, respectively.

With `CNC(=O)c1cc(Nc2cc(C(C)(C)C)ccc2C)nc(N2CCN(c3ccc(OC)cc3)C(C)(C)C2)n1`, the values for the IC50 in test [1] and in test [2] were 2980 nM and 307 nM, respectively.
